Data on 167 variants can be found in the RNAGym collection of RNA variant scans (doi:10.1126/science.aae0568).

The labels stand for the following.
B1: tRNA (parent)
chain: GUUCCGUUGGCGUAAUGGUAACGCGUCUCCCUCCUAAGGAGAAGACUGCGGGUUCGAGUCCCGUACGGAACG

This sample holds only a part of the variants without activity.

This data set covers variants of B1. Description: yeast fitness relative to wild type (ratio to wild type); higher = fitter; tRNA-Arg(CCU), competitive growth, 37 C, YPD. The method, boiled down:
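Amplicons of the tRNA-Arg(CCU) gene were sequenced, 100-nucleotide paired-end, from the start population and from each end population of a pooled yeast competition. The competition, in six parallel replicates, lasted 24 hours in YPD at 37°C. Fitness relative to wild type was calculated from changes in genotype frequencies. Genotypes had to have ≥ 100 starting reads, and estimates < 0.5 were set to 0.5.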
For C30U A43C G52A C66U, the yeast fitness was at most 0.5.
As for C30G G63A A70U, the yeast fitness was at most 0.5.
In the case of C30G C34A C49G G50A U59C, the yeast fitness is at most 0.5.
In the case of C30G A37G C55G, the yeast fitness was 0.537.
To C30G C31G A43G A57G belongs at most 0.5; to C30U A42C G48C, at most 0.5.
For C30G U53G G63A, the yeast fitness is at most 0.5.
To C30G G39C G44A belongs at most 0.5.
Take C30G A42G U64G: the yeast fitness was at most 0.5.
With C30G G50C, the yeast fitness amounted to 0.781.
For the variant C30G G50A, the yeast fitness stood at 0.72.
For the variant C30A U47C C61A A65C, the yeast fitness was at most 0.5.
For C30A C62A A70G, the yeast fitness came out at 0.547.
C30G C34A C49G G50A U64A G68C: the yeast fitness is at most 0.5.
As to C30A U32A G38A C55A A65C, the yeast fitness is at most 0.5.
Consider C30G A37C G38A A40U A45G, for which the yeast fitness was at most 0.5.
For the variant C30G U47C C66U, the yeast fitness turned out to be 0.634.
For C30U C33A A36U A43U U54C G56A the value was 0.54.
C30A G41C A45G G67C: the yeast fitness is at most 0.5.
For the variant C30A G68A, the yeast fitness was determined as 0.862.
For the variant C30A G68C, the yeast fitness was determined as 0.823.
Turning to C30G C62U, the yeast fitness was 0.643.
With C30U C31A A40U C49A, the yeast fitness was 0.682.
Turning to C30U C33G A69C, the yeast fitness is 0.546.
Consider C30U C55U C66U, for which the yeast fitness is 0.531.
For C30A G50C A69U, the yeast fitness was at most 0.5.
Regarding C30G G58C C66G, the yeast fitness was determined as 0.829.
As for C30A C61A A65G C66G A70G, the yeast fitness is at most 0.5.
For C30G G52C A69C the value was at most 0.5.
Consider C30U C34G U59C, for which the yeast fitness is at most 0.5.
For C30G G39A G58U C62A the value was at most 0.5; for C30A G39A U47A G63C, 0.528; for C30A G50A, 0.677.
Turning to C30U C31G A43C G51A, the yeast fitness came to 0.565.
In the case of C30G A42U C61A, the yeast fitness came to 0.639.
As for C30U C31G C66U, the yeast fitness stood at 0.512.
Regarding C30A G67A, the yeast fitness is 0.822.
On to C30G A36U C49G U53C G58C G67A A70U, for which the yeast fitness was at most 0.5.
As for C30U C34G A57G, the yeast fitness is 0.569.
For C30U C33A G63C U64C the value was at most 0.5; for C30U A36U A37G G48A A70G, at most 0.5.
With C30G A43C C60G, the yeast fitness is at most 0.5.
Turning to C30G C33U G58C, the yeast fitness was found to be 0.574.
In the case of C30G C33U G58A, the yeast fitness is at most 0.5.
To C30G C46G A69U belongs 0.586; to C30U C46A U54A A57G, 0.52; to C30U A43C G58A, 0.99.
Take C30U C55G G58C: the yeast fitness worked out at 0.526.
C30A G39C A57G: the yeast fitness was at most 0.5.
To C30A U35A belongs 0.569; to C30A U35A A42G A43C, at most 0.5; to C30G U32G C55G, at most 0.5.
With C30U C61U G63C, the yeast fitness is at most 0.5.
In the case of C30G G38C G56A A65G, the yeast fitness was 0.624.
Turning to C30U A36C G67U, the yeast fitness came to 0.639.
In the case of C30A G38A, the yeast fitness was 0.783.
To C30A C55G A57C C62G G68C belongs 0.513; to C30U A42G C62A, at most 0.5.
For C30G C31U A57G U59A, the yeast fitness is at most 0.5.
C30G G52A: the yeast fitness turned out to be 0.605.
For C30G G52C the value was 0.512; for C30G G41A C66U, at most 0.5.
Turning to C30G C33U G58C U64A C66U, the yeast fitness was at most 0.5.
To C30G C46U C49G U64A belongs at most 0.5; to C30G A40G G52C A57C C60U A70C, at most 0.5; to C30U C55U, 0.687.
C30U C55G: the yeast fitness turned out to be 0.553.
Take C30A G51A G67U: the yeast fitness is at most 0.5.
Regarding C30G C61A, the yeast fitness was at most 0.5.
As for C30G C61U, the yeast fitness worked out at 0.57.
To C30G C61G belongs 0.697.
Turning to C30U A36G A37G, the yeast fitness was 0.548.
For the variant C30U A42C, the yeast fitness stood at 0.755.
Take C30U A42G: the yeast fitness came to 0.8.
For C30U A42U the value was 0.879; for C30A G38A A42U, at most 0.5.
For C30U C46A G68C, the yeast fitness came to 0.704.
With C30G G58A G68A, the yeast fitness is 0.705.
To C30G C34A G52C belongs at most 0.5; to C30U C33U A43G, 0.569.
On to C30G C34G A37G, for which the yeast fitness was 0.811.
For C30U A42G C55U the value was 0.545; for C30G C55A A65U, 0.552.
On to C30G U35A C46U G51A G56A, for which the yeast fitness was at most 0.5.
In the case of C30U C33A G41C A42U, the yeast fitness is at most 0.5.
For the variant C30A U64C, the yeast fitness amounted to 0.885.
Turning to C30G G56A, the yeast fitness turned out to be 0.75.
Regarding C30G U54C, the yeast fitness amounted to 0.568.
To C30G U54G belongs at most 0.5; to C30G A36C C49A C55A G63C A69C, 0.608.
As to C30U A43U C55A, the yeast fitness is at most 0.5.
As to C30G U59C, the yeast fitness turned out to be 0.537.
Turning to C30G U59A, the yeast fitness was 0.595.
As to C30A G44A A45C, the yeast fitness is at most 0.5.
On to C30G C31G U32A C33U A65U, for which the yeast fitness was at most 0.5.
As for C30G G52C C62U, the yeast fitness is at most 0.5.
With C30A C46U G52C, the yeast fitness turned out to be 0.568.
For C30U C61G A70C the value was at most 0.5; for C30G G41A, 0.568; for C30G G41C, 0.616.
Consider C30G U32A A42U, for which the yeast fitness is at most 0.5.
As for C30A G50A A69C, the yeast fitness was found to be 0.675.
Regarding C30A U53A, the yeast fitness stood at 0.618.
Turning to C30A C62U A70U, the yeast fitness was found to be 0.709.
Turning to C30U A69U A70C, the yeast fitness amounted to 0.737.
C30U A42G C60G C62G A65G: the yeast fitness is at most 0.5.
As for C30G A65C, the yeast fitness was found to be 0.68.
Consider C30G A65U, for which the yeast fitness is 0.589.
Turning to C30A G44C U59A A69U, the yeast fitness was found to be 0.65.
As for C30G G51C, the yeast fitness is at most 0.5.
Take C30G G51A: the yeast fitness was found to be 0.566.
For C30U C33A G50C C55G the value was at most 0.5; for C30U A45G, 0.781.
To C30U A45C belongs 0.72; to C30G A43G, 0.589; to C30G C33G C49G C61G, 0.538.
Consider C30G C49A G56A C60G G68C, for which the yeast fitness came to 0.541.
C30U C60G G67A: the yeast fitness was at most 0.5.
For C30U A36U A57G the value was at most 0.5; for C30A G41A A42C G50C A70G, at most 0.5.
To C30G C46G C61U belongs at most 0.5; to C30G U47A C49G C61U G63C, 0.541.
As for C30G A40C C55A G58C A65U A70U, the yeast fitness was 0.769.
Consider C30G C49U G67C, for which the yeast fitness is at most 0.5.
Take C30U C31U: the yeast fitness is 1.02.
As to C30A U47C C66U A70U, the yeast fitness is at most 0.5.
Consider C30U A57G C60G, for which the yeast fitness was at most 0.5.
As for C30U A40G C55U U64C, the yeast fitness worked out at 0.646.
For the variant C30U A40C A57C, the yeast fitness was at most 0.5.
To C30U C34U G51C C55U belongs at most 0.5.
Take C30G A37G A43U: the yeast fitness is 0.593.
C30U C31G U53C: the yeast fitness was at most 0.5.
For C30A U32A A57C the value was at most 0.5; for C30A U53A C66U, at most 0.5.
On to C30U C34G C46U C55U G67C, for which the yeast fitness was at most 0.5.
For C30G C31G A65U C66G the value was at most 0.5; for C30A C46U G52C C66U, at most 0.5; for C30U A43C U54A, 0.611.
As for C30A G38A C55A A65C, the yeast fitness is 0.58.
Take C30U A43U C62U: the yeast fitness stood at 0.845.
Turning to C30A C49A A57U A70G, the yeast fitness stood at 0.509.
As to C30U C66A, the yeast fitness is 0.765.
As for C30U C66G, the yeast fitness was found to be 0.617.
Regarding C30G A45U C60G C62U C66G, the yeast fitness is at most 0.5.
On to C30G C34G A57U, for which the yeast fitness is at most 0.5.
For the variant C30A G58C, the yeast fitness was determined as 1.
With C30G U47G, the yeast fitness was at most 0.5.
To C30U C31U C60G belongs at most 0.5; to C30G C31U U32C, at most 0.5.
As to C30G A70C, the yeast fitness was 0.719.
For C30G A70G, the yeast fitness stood at 0.722.
Consider C30U C34G C46U, for which the yeast fitness was at most 0.5.
In the case of C30G U35C A42G C49U G56A G58A A70C, the yeast fitness stood at 0.591.
As for C30U C62U G68C, the yeast fitness came out at 0.598.
For the variant C30A C55U A70C, the yeast fitness amounted to 0.545.
Turning to C30A G63U U64A, the yeast fitness was at most 0.5.
To C30U C33G C46G belongs at most 0.5; to C30U A37C C66U, at most 0.5; to C30U C33A A43G, at most 0.5.
Consider C30A G50A G56A, for which the yeast fitness was 0.742.
On to C30U C49U A70C, for which the yeast fitness is 0.543.
Consider C30U A40C G63C U64C, for which the yeast fitness was at most 0.5.
To C30G C34U A57G C60U G68C belongs at most 0.5; to C30G A37G A40C C55A G58C A65U A70U, 0.542.
In the case of C30G U32A G48A G67C, the yeast fitness was 0.568.
As to C30U A42C C62G C66G, the yeast fitness is at most 0.5.
Consider C30G G41A A45C U64A, for which the yeast fitness was 0.579.
